{"source": "ChEMBL document CHEMBL4184297", "about": "“Discovery and validation of 2-styryl substituted benzoxazin-4-ones as a novel scaffold for rhomboid protease inhibitors” (Bioorg Med Chem Lett, 2018)", "key": {"Escherichia coli [1]": {"system": "Escherichia coli", "assay": "(§1) Reversible inhibition of recombinant Escherichia coli N-terminal His-tagged rhomboid protease GlpG expressed in Escherichia coli C43(DE3) cells assessed as recovery of enzyme activity at 10 uM using KSp76 as substrate preincubated for 1 hr followed by substrate addition measured over 120 mins by rapid dilution based fluorescence assay", "method_in_brief": "(§2)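 Rapid-dilution recovery. Inhibitor preincubated 1 h with 0.4 µM GlpG in 20 mM HEPES-NaOH pH 7.4, 150 mM NaCl, 0.05% DDM, then diluted 100-fold into buffer with 10 µM KSp76. Fluorescence (ex 553/em 583) monitored continuously for 120 min.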"}, "Escherichia coli [2]": {"system": "Escherichia coli", "assay": "Inhibition of recombinant Escherichia coli N-terminal His-tagged rhomboid protease GlpG expressed in Escherichia coli C43(DE3) cells at 250 uM using gurken as substrate preincubated for 30 mins followed by substrate addition measured after 90 mins by SDS-PAGE analysis"}, "Bos taurus": {"species_on_record": "Bos taurus", "assay": "Inhibition of bovine pancreas trypsin at 10 uM using Z-Gly-Gly-Argaminomethylcoumarin as substrate preincubated for 30 mins followed by substrate addition measured at 1 min time interval for 5 mins by fluorescence assay", "method_in_brief": "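Compound or DMSO preincubated with 10 nM bovine pancreatic trypsin in PBS for 30 min at 30°C. Started with Z-Gly-Gly-Arg-AMC (1 mM stock). AMC fluorescence (ex 340/em 440) read every 1 min for 5 min. Initial slope gives velocity; % activity = V inhibitor/V DMSO × 100.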"}, "[3]": {"assay": "Inhibition of recombinant Escherichia coli N-terminal His-tagged rhomboid protease GlpG expressed in Escherichia coli C43(DE3) cells using KSp53 as substrate incubated for 1 hr followed by substrate addition by fluorescence assay", "conditions": "in the assay text read “KSp35” for “KSp53”", "method_in_brief": "(§3)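 Started with 10 µM quenched fluorogenic peptide (KSp35 or KSp76). Fluorescence normalized to DMSO and plotted against log concentration; apparent IC50 from nonlinear regression.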"}, "[4]": {"target": "T1, Cathepsin G (Homo sapiens) (UniProt P08311)", "T1 sequence (whole entry)": "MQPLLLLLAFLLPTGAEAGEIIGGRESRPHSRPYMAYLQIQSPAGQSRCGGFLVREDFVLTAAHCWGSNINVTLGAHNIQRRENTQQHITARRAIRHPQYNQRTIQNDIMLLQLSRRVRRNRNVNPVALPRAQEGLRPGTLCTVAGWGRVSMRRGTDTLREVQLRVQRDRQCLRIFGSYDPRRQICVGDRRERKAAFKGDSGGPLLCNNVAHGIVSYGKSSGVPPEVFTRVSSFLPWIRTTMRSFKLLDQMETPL", "assay": "Inhibition of human neutrophil cathepsin G at 10 uM using N-Succinyl-Ala-Ala-Pro-Phe-p-nitroanilide as substrate preincubated for 30 mins followed by substrate addition measured at 1 min time interval for 5 mins by fluorescence assay", "conditions": "in the assay text read “absorbance assay” for “fluorescence assay”", "method_in_brief": "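Compound or DMSO preincubated with 200 nM human neutrophil cathepsin G for 30 min at 37°C in 100 mM HEPES, 500 mM NaCl, pH 7.4. Started with Suc-AAPF-pNA (2 mM stock). Absorbance at 410 nm read every 1 min for 5 min. Initial slope gives velocity; % activity relative to DMSO.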"}, "[5]": {"target": "T2, Neutrophil elastase (Homo sapiens) (UniProt P08246)", "T2 sequence (whole entry)": "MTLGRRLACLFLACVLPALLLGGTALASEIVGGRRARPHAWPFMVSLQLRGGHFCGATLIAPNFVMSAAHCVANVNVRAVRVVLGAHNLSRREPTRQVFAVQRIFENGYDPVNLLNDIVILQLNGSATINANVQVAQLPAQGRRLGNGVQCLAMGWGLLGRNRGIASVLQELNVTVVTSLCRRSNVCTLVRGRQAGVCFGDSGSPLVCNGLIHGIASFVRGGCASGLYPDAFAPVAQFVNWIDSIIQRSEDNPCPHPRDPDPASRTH", "assay": "Inhibition of human neutrophil elastase at 10 uM using N-Methoxysuccinyl-Ala-Ala-Pro-Val-p-nitroanilid as substrate preincubated for 20 mins followed by substrate addition measured at 1 min time interval for 5 mins by fluorescence assay"}, "Chymotrypsinogen A": {"target": "Chymotrypsinogen A (Bos taurus, UniProt P00766)", "assay": "Inhibition of bovine pancreas alpha-chymotrypsin using KSp21 as substrate preincubated for 30 mins followed by substrate addition measured after 50 to 60 mins by fluorescence assay"}, "Escherichia coli [6]": {"system": "Escherichia coli", "assay": "as §1, with “1” for “10”", "method_in_brief": "as §2"}, "Escherichia coli [7]": {"system": "Escherichia coli", "assay": "Binding affinity to wild type recombinant Escherichia coli rhomboid protease GlpG expressed in Escherichia coli C43(DE3) cells by electrospray mass spectrometric analysis", "method_in_brief": "(§4)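 GlpG (wild type or rhomboid mutants) expressed in E. coli C43(DE3) and purified, then reacted in vitro with compound or vehicle. Covalent adduct detected by electrospray mass spectrometry as an added peak with the expected mass shift over free enzyme. Two independent experiments.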"}, "[8]": {"target": "Chymotrypsinogen A (Bos taurus) (UniProt P00766)", "assay": "Inhibition of bovine alpha-chymotrypsin at 250 uM using N-Succinyl-Ala-AlaPro-Phe-p-nitroanilide as substrate incubated for 30 mins followed by substrate addition measured over 5 mins by spectroscopic method"}, "[9]": {"target": "T3, Rhomboid protease GlpG (Escherichia coli (strain K12)) (UniProt P09391)", "T3 sequence (whole entry)": "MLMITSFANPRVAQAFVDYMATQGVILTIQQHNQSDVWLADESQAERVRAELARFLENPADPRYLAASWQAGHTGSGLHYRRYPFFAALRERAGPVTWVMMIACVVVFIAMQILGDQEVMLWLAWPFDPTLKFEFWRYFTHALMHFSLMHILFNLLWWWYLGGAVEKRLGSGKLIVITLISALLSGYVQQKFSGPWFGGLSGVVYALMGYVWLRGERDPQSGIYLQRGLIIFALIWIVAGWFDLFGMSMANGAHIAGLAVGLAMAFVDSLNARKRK", "assay": "Binding affinity to recombinant Escherichia coli rhomboid protease GlpG His150 mutant expressed in Escherichia coli C43(DE3) cells by electrospray mass spectrometric analysis", "method_in_brief": "as §4"}, "[10]": {"system": "T4, Rhomboid protease GlpG (Escherichia coli (strain K12)), P09391 [H254A]", "T4 sequence (whole entry)": "T3 sequence (whole entry) with H254A", "assay": "Binding affinity to recombinant Escherichia coli rhomboid protease GlpG H254A mutant expressed in Escherichia coli C43(DE3) cells by electrospray mass spectrometric analysis", "method_in_brief": "as §4"}, "[11]": {"system": "T5, Rhomboid protease GlpG (Escherichia coli (strain K12)), P09391 [S201T]", "T5 sequence (whole entry)": "T3 sequence (whole entry) with S201T", "assay": "Binding affinity to recombinant Escherichia coli rhomboid protease GlpG S201T mutant expressed in Escherichia coli C43(DE3) cells by electrospray mass spectrometric analysis", "method_in_brief": "as §4"}, "Escherichia coli [12]": {"system": "Escherichia coli", "assay": "as §1, with “50” for “10”", "method_in_brief": "as §2"}, "[13]": {"assay": "Inhibition of recombinant Escherichia coli N-terminal His-tagged rhomboid protease GlpG expressed in Escherichia coli C43(DE3) cells using KSp76 as substrate incubated for 1 hr followed by substrate addition by fluorescence assay", "method_in_brief": "as §3"}}, "note": "Positions count from the first letter of the chain named. Activity calls are given as the source filed them. No cut-off for these calls is given here."}
{"smiles": "COc1oc(=O)c2cc(N)ccc2c1Cl", "values": [{"measurement": "inhibition", "setting": "Escherichia coli [1]", "value": "inactive"}]}
{"smiles": "O=c1oc(-c2ccccc2)nc2ccccc12", "values": [{"measurement": "inhibition", "setting": "Escherichia coli [2]", "value": "inactive"}]}
{"smiles": "O=c1oc(-c2ccc(F)cc2)nc2ccccc12", "values": [{"measurement": "inhibition", "setting": "Escherichia coli [2]", "value": "inactive"}]}
{"smiles": "COc1ccc(-c2nc3ccccc3c(=O)o2)cc1", "values": [{"measurement": "inhibition", "setting": "Escherichia coli [2]", "value": "inactive"}]}
{"smiles": "COc1ccc(/C=C/c2nc3ccccc3c(=O)o2)cc1", "values": [{"measurement": "inhibition", "setting": "Escherichia coli [2]", "value": "Active"}, {"measurement": "inhibition", "setting": "Bos taurus", "value": "inactive"}, {"measurement": "IC50", "setting": "[3]", "value": 48, "unit": "µM"}, {"measurement": "inhibition", "setting": "[4]", "value": "inactive"}, {"measurement": "inhibition", "setting": "[5]", "value": "inactive"}]}
{"smiles": "O=c1oc(Cl)c(Cl)c2ccccc12", "values": [{"measurement": "inhibition", "setting": "Bos taurus", "value": "Active"}, {"measurement": "IC50", "setting": "Chymotrypsinogen A", "value": 3.5, "unit": "µM"}, {"measurement": "inhibition", "setting": "[5]", "value": "Active"}]}
{"smiles": "O=c1oc(-c2ccco2)nc2ccccc12", "values": [{"measurement": "inhibition", "setting": "Escherichia coli [2]", "value": "inactive"}]}
{"smiles": "O=c1oc(/C=C/c2ccc(F)c(F)c2)nc2ccccc12", "values": [{"measurement": "inhibition", "setting": "Escherichia coli [2]", "value": "inactive"}]}
{"smiles": "O=C1CC(c2ccccc2)N1C(=O)Oc1ccccc1", "note": "(configuration not stated)", "values": [{"measurement": "inhibition", "setting": "Escherichia coli [6]", "value": "Active"}]}
{"smiles": "O=c1oc(/C=C/c2ccccc2)nc2ccccc12", "values": [{"measurement": "Activity", "setting": "Escherichia coli [7]", "value": "Active"}, {"measurement": "inhibition", "setting": "Escherichia coli [2]", "value": "Active"}, {"measurement": "inhibition", "setting": "Bos taurus", "value": "inactive"}, {"measurement": "IC50", "setting": "[3]", "value": 3.7, "unit": "µM"}, {"measurement": "inhibition", "setting": "[4]", "value": "Active"}, {"measurement": "inhibition", "setting": "[8]", "value": "inactive"}, {"measurement": "inhibition", "setting": "[5]", "value": "inactive"}]}
{"smiles": "CCC(=O)Oc1c(/C=C/c2nc3ccccc3c(=O)o2)cccc1OC", "values": [{"measurement": "inhibition", "setting": "Escherichia coli [2]", "value": "inactive"}]}
{"smiles": "O=c1oc(-c2ccccc2F)nc2ccccc12", "values": [{"measurement": "inhibition", "setting": "Escherichia coli [2]", "value": "inactive"}]}
{"smiles": "O=c1oc(-c2cccc(F)c2)nc2ccccc12", "values": [{"measurement": "inhibition", "setting": "Escherichia coli [2]", "value": "inactive"}]}
{"smiles": "O=c1oc(-c2cccc(Br)c2)nc2ccccc12", "values": [{"measurement": "inhibition", "setting": "Escherichia coli [2]", "value": "inactive"}]}
{"smiles": "O=c1oc(/C=C/c2ccccc2Cl)nc2ccccc12", "values": [{"measurement": "Activity", "setting": "[9]", "value": "Active"}, {"measurement": "Activity", "setting": "Escherichia coli [7]", "value": "Active"}, {"measurement": "Activity", "setting": "[10]", "value": "inactive"}, {"measurement": "inhibition", "setting": "Escherichia coli [2]", "value": "Active"}, {"measurement": "inhibition", "setting": "Bos taurus", "value": "inactive"}, {"measurement": "inhibition", "setting": "[4]", "value": "Active"}, {"measurement": "inhibition", "setting": "[8]", "value": "inactive"}, {"measurement": "Activity", "setting": "[11]", "value": "inactive"}, {"measurement": "inhibition", "setting": "[5]", "value": "inactive"}, {"measurement": "inhibition", "setting": "Escherichia coli [12]", "value": "Active"}, {"measurement": "IC50", "setting": "[13]", "value": 4.4, "unit": "µM"}]}
